Test results taken from ChEMBL document CHEMBL1817577, “Pachastrissamine (jaspine B) and its stereoisomers inhibit sphingosine kinases and atypical protein kinase C” (Bioorg Med Chem, 2011).

Columns and labels:
[1] = molecular target: T1, Sphingosine kinase 2 (Homo sapiens) (UniProt Q9NRA0); assay: Inhibition of N-terminal GST-fused sphingosine kinase 2 (1-618) expressed in baculovirus expression system assessed as inhibition of sphingosine phosphorylation after 1 hr by off-chip mobility shift assay; design: concentration or dose not given beside the values; settings: concentration not given here
T1 sequence (whole entry): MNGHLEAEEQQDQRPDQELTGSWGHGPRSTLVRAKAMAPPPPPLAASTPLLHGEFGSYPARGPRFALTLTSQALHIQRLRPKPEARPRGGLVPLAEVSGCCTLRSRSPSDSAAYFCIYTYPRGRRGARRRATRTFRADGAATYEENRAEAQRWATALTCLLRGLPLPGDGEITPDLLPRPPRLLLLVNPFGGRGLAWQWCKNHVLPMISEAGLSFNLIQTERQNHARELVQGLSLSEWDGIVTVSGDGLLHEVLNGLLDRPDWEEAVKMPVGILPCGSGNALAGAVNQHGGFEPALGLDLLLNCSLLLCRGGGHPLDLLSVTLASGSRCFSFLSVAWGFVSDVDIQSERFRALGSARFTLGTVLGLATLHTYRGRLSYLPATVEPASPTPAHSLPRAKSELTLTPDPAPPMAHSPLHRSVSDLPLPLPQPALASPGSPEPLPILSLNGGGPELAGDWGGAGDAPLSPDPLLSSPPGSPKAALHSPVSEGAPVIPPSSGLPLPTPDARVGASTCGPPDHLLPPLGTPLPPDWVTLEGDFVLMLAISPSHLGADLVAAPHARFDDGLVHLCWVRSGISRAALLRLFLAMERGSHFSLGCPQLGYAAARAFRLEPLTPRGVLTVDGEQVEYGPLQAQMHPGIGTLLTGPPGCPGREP
Outline: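 Glutathione-sepharose-purified GST fusion tested over a concentration series (DMSO stock diluted fourfold in 20 mM HEPES pH 7.5, 0.01% Triton X-100, 2 mM DTT). Reaction: 1 μM sphingosine, 600 μM ATP, 5 mM MgCl2, 1 h at room temperature, n = 4. Electrophoretic P/(P+S) read-out normalized to controls; IC50 fitted.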

[2] = molecular target: Sphingosine kinase 1 (Homo sapiens) (UniProt Q9NYA1); assay: Inhibition of N-terminal GST-fused sphingosine kinase 1 (1-384) expressed in baculovirus expression system assessed as inhibition of sphingosine phosphorylation after 1 hr by off-chip mobility shift assay; design: concentration or dose not given beside the values; settings: concentration not given here
Outline: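 GST-fusion enzyme purified on glutathione sepharose. Compound series in DMSO diluted fourfold into 20 mM HEPES pH 7.5, 0.01% Triton X-100, 2 mM DTT. Reaction: 1 μM sphingosine, 25 μM ATP, 5 mM MgCl2, 1 h at room temperature (n = 4). Substrate and product separated electrophoretically; P/(P+S) ratio against no-enzyme and no-inhibitor controls; IC50 from concentration series.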

[3] = molecular target: Protein kinase C alpha type (Homo sapiens) (UniProt P17252); assay: Inhibition of N-terminal GST-fused PKCalpha (1-672) expressed in baculovirus expression system at 30 uM after 1 hr by off-chip mobility shift assay relative to control
Outline: (§1)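 Enzymes purified by glutathione sepharose. DMSO compound stock diluted fourfold into 20 mM HEPES pH 7.5, 0.01% Triton X-100, 2 mM DTT, with phosphatidylserine (50 μg/mL), diacylglycerol (5 μg/mL) and 50 μM CaCl2. Reaction: 1 μM PKCθ substrate peptide (N-FL), 25 μM ATP, 5 mM MgCl2, 1 h at room temperature (n = 2). Read-out is electrophoretic P/(P+S) ratio, normalized to no-enzyme and no-inhibitor controls.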

[4] = molecular target: T2, Protein kinase C zeta type (Homo sapiens) (UniProt Q05513); assay: Inhibition of N-terminal GST-fused PKCzeta (1-592) expressed in baculovirus expression system at 30 uM after 1 hr by off-chip mobility shift assay relative to control
T2 sequence (whole entry): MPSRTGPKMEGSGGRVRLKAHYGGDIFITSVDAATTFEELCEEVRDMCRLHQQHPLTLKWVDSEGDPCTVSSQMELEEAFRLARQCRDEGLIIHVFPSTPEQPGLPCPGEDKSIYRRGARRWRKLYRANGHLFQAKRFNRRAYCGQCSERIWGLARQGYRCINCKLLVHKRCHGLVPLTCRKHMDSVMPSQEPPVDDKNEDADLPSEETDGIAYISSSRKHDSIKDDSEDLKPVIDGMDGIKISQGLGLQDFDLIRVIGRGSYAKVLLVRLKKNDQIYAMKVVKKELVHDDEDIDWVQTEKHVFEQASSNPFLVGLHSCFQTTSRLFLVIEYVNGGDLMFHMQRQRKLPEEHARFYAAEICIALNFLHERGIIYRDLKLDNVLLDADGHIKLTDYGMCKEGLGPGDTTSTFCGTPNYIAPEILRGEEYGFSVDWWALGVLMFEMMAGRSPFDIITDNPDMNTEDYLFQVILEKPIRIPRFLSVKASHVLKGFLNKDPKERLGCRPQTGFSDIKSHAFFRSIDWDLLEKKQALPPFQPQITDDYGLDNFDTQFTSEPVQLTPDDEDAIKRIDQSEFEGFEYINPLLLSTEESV
Outline: (§2)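 No lipid cofactors and no calcium. Reaction buffer is 20 mM HEPES pH 7.5, 0.01% Triton X-100, 2 mM DTT, with 1 μM PKCθ substrate peptide (N-FL), 5 μM ATP and 5 mM MgCl2. Incubated 1 h at room temperature (n = 2). Electrophoretic mobility shift read-out of P/(P+S); normalized to no-enzyme and no-inhibitor controls.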

[5] = molecular target: Protein kinase C iota type (Homo sapiens) (UniProt P41743); assay: Inhibition of N-terminal GST-fused PKClota (1-587) expressed in baculovirus expression system at 3 uM after 1 hr by off-chip mobility shift assay relative to control
[6] = molecular target: Protein kinase C gamma type (Homo sapiens) (UniProt P05129); assay: Inhibition of N-terminal GST-fused PKCgamma (1-697) expressed in baculovirus expression system at 30 uM after 1 hr by off-chip mobility shift assay relative to control; outline: as §1
[7] = molecular target: Protein kinase C eta type (Homo sapiens) (UniProt P24723); assay: Inhibition of N-terminal GST-fused PKCeta (1-683) expressed in baculovirus expression system at 30 uM after 1 hr by off-chip mobility shift assay relative to control
Outline: (§3)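 Buffer is HEPES pH 7.5 (20 mM), 0.01% Triton X-100, 2 mM DTT, with phosphatidylserine (50 μg/mL) and diacylglycerol (5 μg/mL) but no CaCl2. Reaction: 1 μM PKCθ substrate (N-FL), 25 μM ATP, 5 mM MgCl2, 1 h at room temperature, n = 2. Read-out is electrophoretic separation, P/(P+S) ratio, controls as 0% and 100% inhibition.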

[8] = molecular target: T3, Protein kinase C epsilon type (Homo sapiens) (UniProt Q02156); assay: Inhibition of N-terminal GST-fused PKCepsilon (1-737) expressed in baculovirus expression system at 30 uM after 1 hr by off-chip mobility shift assay relative to control
T3 sequence (whole entry): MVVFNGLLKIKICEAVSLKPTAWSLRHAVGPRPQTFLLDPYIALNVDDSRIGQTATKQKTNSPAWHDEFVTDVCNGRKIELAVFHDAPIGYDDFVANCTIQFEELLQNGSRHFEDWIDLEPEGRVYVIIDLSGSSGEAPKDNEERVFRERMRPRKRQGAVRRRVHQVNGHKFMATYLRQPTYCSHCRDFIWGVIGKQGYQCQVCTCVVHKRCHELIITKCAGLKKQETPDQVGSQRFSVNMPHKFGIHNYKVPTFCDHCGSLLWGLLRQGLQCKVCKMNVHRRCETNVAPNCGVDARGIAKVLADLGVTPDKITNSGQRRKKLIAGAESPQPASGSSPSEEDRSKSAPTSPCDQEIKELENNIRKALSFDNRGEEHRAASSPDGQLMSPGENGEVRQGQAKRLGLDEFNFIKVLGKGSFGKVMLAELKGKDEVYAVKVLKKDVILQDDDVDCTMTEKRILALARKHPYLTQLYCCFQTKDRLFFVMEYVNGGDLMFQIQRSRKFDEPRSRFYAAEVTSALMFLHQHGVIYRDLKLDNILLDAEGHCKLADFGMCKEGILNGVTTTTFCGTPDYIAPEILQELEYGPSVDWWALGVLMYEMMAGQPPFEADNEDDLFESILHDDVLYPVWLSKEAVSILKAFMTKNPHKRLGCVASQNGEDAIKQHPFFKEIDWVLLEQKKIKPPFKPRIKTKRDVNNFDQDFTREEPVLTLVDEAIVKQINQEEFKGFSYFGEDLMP
Outline: (§4)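 Lipid-activated reactions (phosphatidylserine 50 μg/mL, diacylglycerol 5 μg/mL), no CaCl2. Buffer is 20 mM HEPES pH 7.5, 0.01% Triton X-100, 2 mM DTT, with 1 μM N-FL PKCθ substrate peptide, 10 μM ATP and 5 mM MgCl2. Incubated 1 h at room temperature, n = 2. Product ratio P/(P+S) from electrophoretic peak heights, scaled between no-enzyme (100%) and no-inhibitor (0%) controls.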

[9] = molecular target: Protein kinase C delta type (Homo sapiens) (UniProt Q05655); assay: Inhibition of N-terminal GST-fused PKCdelta (1-676) expressed in baculovirus expression system at 30 uM after 1 hr by off-chip mobility shift assay relative to control; outline: as §4
[10] = molecular target: Protein kinase C beta type (Homo sapiens) (UniProt P05771); assay: Inhibition of N-terminal GST-fused PKCbeta2 (1-673) expressed in baculovirus expression system at 30 uM after 1 hr by off-chip mobility shift assay relative to control
Outline: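 Same buffer as the other conventional PKCs (20 mM HEPES pH 7.5, 0.01% Triton X-100, 2 mM DTT), with phosphatidylserine 50 μg/mL, diacylglycerol 5 μg/mL and 50 μM CaCl2. Reaction: 1 μM PKCθ substrate peptide (N-FL), 10 μM ATP, 5 mM MgCl2, 1 h at room temperature, duplicate. Substrate and product separated electrophoretically; inhibition from P/(P+S) versus no-enzyme and no-inhibitor controls.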

[11] = molecular target: Protein kinase C theta type (Homo sapiens) (UniProt Q04759); assay: Inhibition of N-terminal GST-fused PKCtheta (1-706) expressed in baculovirus expression system at 30 uM after 1 hr by off-chip mobility shift assay relative to control; outline: as §3
[12] = molecular target: Protein kinase C beta type (Homo sapiens) (UniProt P05771); assay: Inhibition of N-terminal GST-fused PKCbeta1 (1-671) expressed in baculovirus expression system at 30 uM after 1 hr by off-chip mobility shift assay relative to control; outline: as §1
[13] = molecular target: Protein kinase C iota type (Homo sapiens) (UniProt P41743); assay: Inhibition of N-terminal GST-fused PKClota (1-587) expressed in baculovirus expression system at 30 uM after 1 hr by off-chip mobility shift assay relative to control
[14] = molecular target: T2, Protein kinase C zeta type (Homo sapiens); assay: Inhibition of N-terminal GST-fused PKCzeta (1-592) expressed in baculovirus expression system at 3 uM after 1 hr by off-chip mobility shift assay relative to control; outline: as §2

Chain of Protein kinase C theta type (Homo sapiens) (Q04759 whole entry, looked up, the tested form may be a part): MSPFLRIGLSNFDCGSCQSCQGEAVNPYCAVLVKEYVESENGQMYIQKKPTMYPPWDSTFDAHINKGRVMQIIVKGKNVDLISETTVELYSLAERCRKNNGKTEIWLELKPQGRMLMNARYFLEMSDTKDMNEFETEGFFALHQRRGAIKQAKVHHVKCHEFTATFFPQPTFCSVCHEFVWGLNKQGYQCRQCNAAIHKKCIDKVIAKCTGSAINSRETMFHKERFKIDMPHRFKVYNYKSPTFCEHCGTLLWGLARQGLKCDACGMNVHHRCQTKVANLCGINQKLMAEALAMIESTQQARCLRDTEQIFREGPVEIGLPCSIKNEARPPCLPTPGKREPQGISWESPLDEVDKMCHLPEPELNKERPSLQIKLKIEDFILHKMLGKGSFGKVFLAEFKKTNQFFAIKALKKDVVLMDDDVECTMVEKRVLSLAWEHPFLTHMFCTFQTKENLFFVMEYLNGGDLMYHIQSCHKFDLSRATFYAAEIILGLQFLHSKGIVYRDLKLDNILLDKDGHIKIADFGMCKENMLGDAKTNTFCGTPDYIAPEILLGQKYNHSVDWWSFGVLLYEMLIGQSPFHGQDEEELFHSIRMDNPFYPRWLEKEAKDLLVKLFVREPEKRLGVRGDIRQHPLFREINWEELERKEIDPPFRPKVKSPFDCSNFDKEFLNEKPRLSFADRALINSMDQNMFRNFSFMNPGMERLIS
Chain of Sphingosine kinase 1 (Homo sapiens) (Q9NYA1 whole entry, the tested form may be a part): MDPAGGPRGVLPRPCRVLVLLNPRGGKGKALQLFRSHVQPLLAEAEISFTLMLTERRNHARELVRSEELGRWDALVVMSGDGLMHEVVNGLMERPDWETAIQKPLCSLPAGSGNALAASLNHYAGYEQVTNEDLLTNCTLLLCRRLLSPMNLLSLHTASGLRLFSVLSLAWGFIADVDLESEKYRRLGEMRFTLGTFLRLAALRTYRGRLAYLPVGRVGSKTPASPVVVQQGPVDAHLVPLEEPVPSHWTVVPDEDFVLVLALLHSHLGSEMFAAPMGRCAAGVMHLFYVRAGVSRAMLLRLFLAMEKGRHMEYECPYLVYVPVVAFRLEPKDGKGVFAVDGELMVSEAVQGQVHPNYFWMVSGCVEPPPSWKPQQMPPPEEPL
Chain of Protein kinase C iota type (Homo sapiens) (P41743 whole entry, looked up, the tested form may be a part): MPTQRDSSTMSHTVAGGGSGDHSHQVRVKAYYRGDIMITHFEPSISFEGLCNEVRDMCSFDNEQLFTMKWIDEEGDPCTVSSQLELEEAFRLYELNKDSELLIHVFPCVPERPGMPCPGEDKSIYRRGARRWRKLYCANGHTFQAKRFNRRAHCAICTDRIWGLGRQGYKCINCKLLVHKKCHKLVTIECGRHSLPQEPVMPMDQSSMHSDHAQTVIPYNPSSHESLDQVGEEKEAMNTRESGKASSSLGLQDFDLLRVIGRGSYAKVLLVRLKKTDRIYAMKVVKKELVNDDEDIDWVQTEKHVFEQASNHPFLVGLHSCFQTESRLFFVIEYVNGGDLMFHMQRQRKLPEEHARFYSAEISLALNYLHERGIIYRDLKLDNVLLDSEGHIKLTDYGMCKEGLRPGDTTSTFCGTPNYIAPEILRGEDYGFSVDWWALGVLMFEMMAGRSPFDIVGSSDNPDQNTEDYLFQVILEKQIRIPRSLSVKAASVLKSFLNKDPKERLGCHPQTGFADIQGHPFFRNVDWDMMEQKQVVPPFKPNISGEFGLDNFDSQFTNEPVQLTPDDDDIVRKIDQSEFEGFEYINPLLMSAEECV
Chain of Protein kinase C beta type (Homo sapiens) (P05771 2-671 limits assumed): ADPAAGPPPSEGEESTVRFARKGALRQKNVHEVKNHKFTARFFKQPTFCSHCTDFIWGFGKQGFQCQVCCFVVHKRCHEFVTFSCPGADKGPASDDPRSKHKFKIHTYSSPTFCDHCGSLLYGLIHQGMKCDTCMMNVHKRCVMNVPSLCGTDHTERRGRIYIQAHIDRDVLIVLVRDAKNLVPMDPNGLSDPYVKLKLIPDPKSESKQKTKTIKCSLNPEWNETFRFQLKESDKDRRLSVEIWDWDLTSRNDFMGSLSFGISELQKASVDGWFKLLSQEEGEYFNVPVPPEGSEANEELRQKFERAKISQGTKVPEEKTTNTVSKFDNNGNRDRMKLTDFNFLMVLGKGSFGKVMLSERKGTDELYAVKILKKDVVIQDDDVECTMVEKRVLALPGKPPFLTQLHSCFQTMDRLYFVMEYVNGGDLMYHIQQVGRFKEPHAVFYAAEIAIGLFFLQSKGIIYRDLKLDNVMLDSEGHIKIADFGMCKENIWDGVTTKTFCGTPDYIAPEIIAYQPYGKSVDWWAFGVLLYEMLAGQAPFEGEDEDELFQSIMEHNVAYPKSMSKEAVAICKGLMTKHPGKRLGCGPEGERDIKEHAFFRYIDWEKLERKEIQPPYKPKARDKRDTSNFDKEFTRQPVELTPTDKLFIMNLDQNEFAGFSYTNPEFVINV
Chain of Protein kinase C eta type (Homo sapiens) (P24723 whole entry, the tested form may be a part): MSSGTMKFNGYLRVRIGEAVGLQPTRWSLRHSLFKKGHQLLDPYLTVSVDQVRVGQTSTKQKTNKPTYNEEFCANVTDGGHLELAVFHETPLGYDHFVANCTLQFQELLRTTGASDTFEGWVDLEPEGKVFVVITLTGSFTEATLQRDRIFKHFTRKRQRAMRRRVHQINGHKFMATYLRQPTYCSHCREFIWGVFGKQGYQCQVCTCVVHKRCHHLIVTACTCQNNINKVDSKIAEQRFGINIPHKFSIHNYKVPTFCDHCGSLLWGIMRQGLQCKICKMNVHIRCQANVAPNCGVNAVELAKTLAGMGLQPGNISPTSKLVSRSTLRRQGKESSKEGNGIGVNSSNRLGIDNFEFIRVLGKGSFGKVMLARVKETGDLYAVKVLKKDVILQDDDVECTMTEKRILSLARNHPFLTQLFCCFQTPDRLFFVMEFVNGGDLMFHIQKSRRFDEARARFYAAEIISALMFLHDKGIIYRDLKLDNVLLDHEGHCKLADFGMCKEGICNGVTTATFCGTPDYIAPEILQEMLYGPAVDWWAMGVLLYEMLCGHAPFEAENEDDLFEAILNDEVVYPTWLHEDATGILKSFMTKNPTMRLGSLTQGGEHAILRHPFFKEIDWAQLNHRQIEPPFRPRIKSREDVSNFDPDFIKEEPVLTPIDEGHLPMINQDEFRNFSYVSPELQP
Chain of Protein kinase C delta type (Homo sapiens) (Q05655 whole entry, looked up, the tested form may be a part): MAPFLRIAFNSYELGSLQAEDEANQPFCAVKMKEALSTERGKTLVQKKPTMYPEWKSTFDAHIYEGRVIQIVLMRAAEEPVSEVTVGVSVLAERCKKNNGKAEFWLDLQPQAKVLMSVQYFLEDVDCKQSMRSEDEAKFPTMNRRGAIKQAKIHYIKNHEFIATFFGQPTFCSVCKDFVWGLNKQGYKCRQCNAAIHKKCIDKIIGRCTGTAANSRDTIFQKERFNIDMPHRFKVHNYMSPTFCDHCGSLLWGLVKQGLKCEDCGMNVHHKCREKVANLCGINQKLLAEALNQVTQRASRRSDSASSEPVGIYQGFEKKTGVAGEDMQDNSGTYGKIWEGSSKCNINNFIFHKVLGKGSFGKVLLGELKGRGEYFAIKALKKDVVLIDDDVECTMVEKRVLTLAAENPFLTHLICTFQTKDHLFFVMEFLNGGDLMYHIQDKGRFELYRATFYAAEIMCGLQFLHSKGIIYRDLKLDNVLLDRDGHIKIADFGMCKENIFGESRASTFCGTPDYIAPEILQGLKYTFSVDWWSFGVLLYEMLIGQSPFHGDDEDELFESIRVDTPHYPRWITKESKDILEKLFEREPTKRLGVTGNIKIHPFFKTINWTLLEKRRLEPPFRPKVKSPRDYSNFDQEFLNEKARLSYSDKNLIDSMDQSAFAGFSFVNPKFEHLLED

Row | SMILES | inhibition [1] [%] | inhibition [2] [%] | inhibition [3] [%] | inhibition [4] [%] | inhibition [5] [%] | inhibition [6] [%] | inhibition [7] [%] | inhibition [8] [%] | inhibition [9] [%] | inhibition [10] [%] | inhibition [11] [%] | inhibition [12] [%] | inhibition [13] [%] | inhibition [14] [%]
1 | CCCCCCCCCCCCCC[C@H]1OC[C@H](N)[C@H]1O | 50 | 50 | – | – | – | – | – | – | – | – | – | – | – | –
2 | CCCCCCCCCCCCCC[C@@H]1OC[C@@H](N)[C@@H]1O | 0.48 | 0.94 | 33.1 | 99.8 | 50 | 48.5 | 47 | 29.2 | 67.5 | 22.9 | 37.1 | 45.1 | 94.8 | 50
3 | CCCCCCCCCCCCCC[C@@H]1OC[C@H](N)[C@@H]1O | 6.6 | 4.6 | 32.7 | 100 | 50 | 48.6 | 56.6 | 37.4 | 69.6 | 27.9 | 39.8 | 48.5 | 98.5 | 50
4 | CCCCCCCCCCCCC/C=C/[C@@H](O)[C@H](CO)N(C)C | 50 | 50 | 35 | 99.1 | – | 49.2 | 43.8 | 40.4 | 83.9 | 44.3 | 47.1 | 68.5 | 100 | –

Results, then the compound that gave them:

Row | inhibition [1] [%] | inhibition [2] [%] | inhibition [3] [%] | inhibition [4] [%] | inhibition [5] [%] | inhibition [6] [%] | inhibition [7] [%] | inhibition [8] [%] | inhibition [9] [%] | inhibition [10] [%] | inhibition [11] [%] | inhibition [12] [%] | inhibition [13] [%] | inhibition [14] [%] | SMILES
5 | 50 | 50 | – | – | – | – | – | – | – | – | – | – | – | – | CCCCCCCCCCCCCC[C@@H]1OC[C@@H](N)[C@H]1O
6 | 50 | 50 | – | – | – | – | – | – | – | – | – | – | – | – | CCCCCCCCCCCCCC[C@@H]1OC[C@H](N)[C@H]1O
7 | 50 | 50 | – | – | – | – | – | – | – | – | – | – | – | – | CCCCCCCCCCCCCC[C@H]1OC[C@H](N)[C@@H]1O
8 | 50 | 50 | – | – | – | – | – | – | – | – | – | – | – | – | CCCCCCCCCCCCCC[C@H]1OC[C@@H](N)[C@H]1O
9 | 1.8 | 0.59 | 34 | 99.5 | 50 | 47.6 | 55.4 | 26.3 | 96.2 | 43.9 | 51.2 | 79.2 | 99.9 | 50 | CCCCCCCCCCCCCC[C@H]1OC[C@@H](N)[C@@H]1O
